hERG protect = hERG (human) protection from proarrhythmic block | AID 1511 | CHO-hERG, FluxOR thallium flux, dofetilide IC70 present | activation (rescue from dofetilide block), less the hit threshold, % at 10 µM | Q12809 | 310,000 tested, 0.51% active;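 active means activation above the mean of controls blocked by dofetilide plus 5 SD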;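 further: thallium influx through hERG after potassium depolarization seen as dye fluorescence rise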
KCNQ1 pot = potentiates or activates the human KCNQ1 potassium channel. P51787. CHO-K1 KCNQ1, thallium flux FluxOR fluorescence; stronger effect = higher value. B-score at 10 µM. 310,000 tested, 0.35% active;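 active means fluorescence ratio B-score, a plate-corrected score, at least three library SD, with initial intensity B-score within 5 SD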
Target sequence (P51787 whole entry, looked up): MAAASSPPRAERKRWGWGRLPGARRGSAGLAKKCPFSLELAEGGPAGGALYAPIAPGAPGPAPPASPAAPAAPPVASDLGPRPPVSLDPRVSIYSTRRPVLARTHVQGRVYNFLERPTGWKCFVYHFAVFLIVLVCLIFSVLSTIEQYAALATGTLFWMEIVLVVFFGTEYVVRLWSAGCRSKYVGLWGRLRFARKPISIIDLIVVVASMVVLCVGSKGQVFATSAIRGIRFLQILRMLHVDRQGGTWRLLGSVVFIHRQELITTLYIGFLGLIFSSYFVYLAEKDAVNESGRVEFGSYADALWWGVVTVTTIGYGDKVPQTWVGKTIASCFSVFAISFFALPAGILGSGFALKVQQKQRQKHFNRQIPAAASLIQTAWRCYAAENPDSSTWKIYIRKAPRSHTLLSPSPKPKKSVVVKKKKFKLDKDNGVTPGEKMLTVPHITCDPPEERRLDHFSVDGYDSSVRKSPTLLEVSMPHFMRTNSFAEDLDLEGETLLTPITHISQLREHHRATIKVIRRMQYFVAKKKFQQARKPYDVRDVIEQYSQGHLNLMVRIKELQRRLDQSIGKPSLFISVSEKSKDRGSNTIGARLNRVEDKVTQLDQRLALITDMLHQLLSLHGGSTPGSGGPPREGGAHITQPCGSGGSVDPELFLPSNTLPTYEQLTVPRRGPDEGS
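assay system = CHO-K1 cells stably expressing KCNQ1 | medium = assay buffer, equal DMSO in all wells | timing = 37 °C overnight plating, 90-min dark dye load, 20-min compound pretreatment | measured by = kinetic FluxOR thallium fluorescence, 10-s 1-Hz baseline, 110-s post-stimulus read | measure = fluorescence change relative to baseline, converted to B score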
KCNK9 inh = blocks the human KCNK9 two-pore domain potassium channel; HEK293 KCNK9, FluxOR thallium flux fluorescence; stronger effect = lower value; B-score at 10 µM; 310,000 tested, 1.2% active; AID 488922;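 active means ratio B-score over 3 SD below the library mean, with starting fluorescence within 5 SD of its mean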;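 further: negative B-score means less thallium flux so channel inhibition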
KCNQ1 block = human KCNQ1 channel inhibition. AID 2642. B-score at 10 µM. P51787. CHO-K1 KCNQ1, FluxOR thallium flux fluorescence; stronger effect = higher value. 310,000 tested, 1.3% active;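 active means compounds whose thallium flux B-score, printed positive for inhibition, exceeds three library SD while starting fluorescence stays within three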;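 further: channel opened by potassium depolarization with thallium stimulus after 20 min compound exposure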
KCNK3 block = human KCNK3 channel inhibition, primary screen; B-score at 10 µM; 340,000 tested, 0.84% active; AID 602410; CHO-KCNK3 thallium flux, FluxOR fluorescence; stronger effect = lower value;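 active means B-score under library mean minus 4 SD, starting fluorescence ratio at most library mean plus 5 SD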;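 further: more negative B-score means stronger inhibition of thallium flux through KCNK3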
Kir21 inh = blocks the mouse Kir2.1 inward-rectifier potassium channel. HEK293-Kir2.1, FluxOR thallium flux fluorescence; stronger effect = lower value. B-score at 10 µM. 310,000 tested, 0.85% active. P35561;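 active means fluorescence ratio B-score at or below minus 3 SD of library scores, with starting-brightness B-score within 2 SD, cut at about -4.2 in these data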;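 further: channel flux triggered by added potassium and thallium sulfate stimulus; B-score of peak minus minimum fluorescence over baseline after thallium stimulus; more negative B-score means stronger Kir2.1 block with less thallium influx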
An asterisk follows results filed as active; i = inactive; . = no result shown. Only some compounds are listed: those with a hit (about 3.7% of all), similar ones and a draw of the others.

SMILES | hERG protect | KCNQ1 pot | KCNK9 inh | KCNQ1 block | KCNK3 block | Kir21 inh
Clc1ccc(Cc2ccccc2)nn1 | 5.3* | i | i | i | i | 0.17
COc1ccc(N2C3=C(CC4=C2CCCC4=O)C(=O)CCC3)cc1 | -11 | i | -6.6* | i | i | -1.2
CCOc1cc2c(cc1OCC)CN(C(=O)c1cccc(S(=O)(=O)N3CCCC3)c1)CC2 | . | . | . | . | -9.9* | .
Cc1cc(C)c(OCCNCc2ccccc2)c(C)c1 | -5 | i | i | i | i | -5*
O=C(N/N=C/c1cn(-c2ccccc2)nc1-c1cccs1)c1ccc(Cl)cc1 | -15 | i | i | i | i | -2.3
C/C(=N\NC(=S)Nc1cccc(C)c1)c1ccco1 | 5.8* | 13* | i | i | i | 0.88
Cc1ccc(CN2CCN(/N=C/c3ccc(O)c(O)c3)CC2)cc1 | 7.1* | i | i | i | i | 0.8
Cc1ccc2[nH]c(=O)c(CN(CCCN(C)C)C(=S)NCCc3ccccc3)cc2c1 | -9 | 10* | i | i | i | -3.3
O=C(COC(=O)c1ccc(Cl)nc1)Nc1ccc2c(c1)OCO2 | -2 | i | i | i | i | -1.1
COc1ccccc1CNC(=O)COC(=O)c1cc2ccccc2o1 | . | . | . | . | i | .
Cc1cccc(OCCCC(=O)NNC(=O)c2ccccn2)c1 | . | . | . | . | i | .
Cc1cc(C(=O)NNC(=O)C(C)NS(=O)(=O)c2ccccc2F)c(C)o1 (centres undefined) | . | . | . | . | i | .
C=CCNCCOc1c(C)cc(C)cc1Cl | -8 | i | i | i | i | -2
COC(=O)c1cc(C)ccc1OCc1ccc([N+](=O)[O-])cc1 | -9 | i | i | i | i | 2
O=C(NC(=O)c1cc([N+](=O)[O-])ccc1Cl)C1=C(N2CCCC2)COC1=O | . | . | . | . | i | .
Nc1c(C(=O)NCc2ccccc2)nnn1Cc1ccccc1 | -9 | i | i | i | i | -1.4
N#Cc1c(NC(=O)CSc2ccccn2)oc(-c2ccccc2)c1-c1ccccc1 | -11 | i | i | 7* | i | 0.25
O=C(N/N=C/c1cn(-c2ccccc2)nc1-c1ccc(F)cc1)c1ccc(Br)o1 | -12 | i | i | i | -8.7* | 1.5
Cc1ccc(NC(=O)c2ccccc2NS(=O)(=O)c2ccc(Cl)s2)cc1S(=O)(=O)N1CCOCC1 | -22 | i | i | 6* | i | -0.19
O=C(O)C1CCN(Cc2cccnc2)CC1 | -4 | i | i | i | i | -0.03
Cc1ccc(CSc2nc3ccccc3c(=O)n2CCCC(=O)NCc2ccco2)cc1 | -5 | i | i | i | i | -0.98
CCNC(=S)NNC(=O)c1cc(Br)cs1 | -11 | i | i | i | i | -1.4
Cc1cccc(NC(=O)Nc2ccc(S(N)(=O)=O)cc2)c1 | -10 | i | i | i | i | -2
Cc1cc(O)cc(C)c1NS(=O)(=O)c1ccc2ccccc2c1 | -16 | i | i | i | i | -6.6*
CC1CN(S(=O)(=O)c2cccc(C(=O)Nc3ccc(S(=O)(=O)NC4=NCCCCC4)cc3)c2)CC(C)O1 (centres undefined) | -13 | i | i | i | i | 1.6
SMILES | hERG protect | KCNQ1 pot | KCNK9 inh | KCNQ1 block | KCNK3 block | Kir21 inh
COc1ccc(C2CC(c3ccccc3)=NN2c2ccc(/C=N/NC(=O)c3ccncc3)cc2)cc1 (centres undefined) | -4 | i | i | 6* | i | -0.57
CCCc1[nH]nc2c1C(c1cccc(OC(=O)c3ccco3)c1)C(C#N)=C(N)O2 (centres undefined) | 4.6* | i | i | i | i | 0.21
COc1ccc(CC(=O)Nc2nc(-c3cc(OC)ccc3OC)cs2)cc1 | -10 | i | i | i | i | -0.29
CCOC(=O)C1=C(c2ccccc2)NC(=O)NC1c1ccc(OC)c(OC)c1 (centres undefined) | 5.7* | i | i | i | i | 0.1
O=C(CSc1nc2ccccc2c(=O)n1-c1ccc(F)cc1)NC1CCS(=O)(=O)C1 (centres undefined) | . | . | . | . | i | .
CC(C)(C)c1ccc(C(CC(=O)O)NC(=O)CCCc2ccccc2)cc1 (centres undefined) | -5 | i | i | i | i | 0.07
Nc1nsc2ccccc12 | -21 | i | i | i | i | -5.1*
COc1ccccc1Nc1c2ccccc2nc2ccccc12 | -12 | i | i | i | i | -5*
CCCN1C(=O)SC(CC(=O)Nc2ccccc2)C1=O (centres undefined) | 8.6* | i | i | i | i | -2.3
O=C(CSc1nc2ccccc2o1)Nc1ccccc1N1CCOCC1 | -7 | i | i | i | i | -8.8*
O=C(NCCNC(=O)c1ccccc1F)c1ccccn1 | -3 | i | i | i | i | 0.93
CC(=O)Nc1ccc(NC(=O)CCSCCc2ccccn2)cc1 | -8 | i | i | i | i | 0.69
COc1ccc(NC(=O)NC(C)C2CC3CCC2C3)cc1 (centres undefined) | -7 | i | i | i | i | 1.1
CN(c1cccc(NC(=O)CN(c2ccc(Cl)c(Cl)c2)S(=O)(=O)c2ccccc2)c1)S(C)(=O)=O | -14 | i | i | i | i | -1.2
CC(C)CN1C(=O)/C(=C/c2cccs2)NC1=S | 49* | 55* | i | i | i | 0.02
COc1ccc(Cl)cc1-c1n[nH]c(=S)n1Cc1ccccc1 | -5 | i | i | i | i | -4.3*
Cc1c(O)nc(SC2CC(=O)N(c3cc(Cl)cc(Cl)c3)C2=O)[nH]c1=O (centres undefined) | -10 | i | i | i | i | 1.8
Cc1ccccc1C(=O)c1cccn1CC(=O)NC(C)c1ccccc1 (centres undefined) | 1 | i | i | i | i | -4.4*
O=c1ccccn1CCOc1ccccc1Cl | 5.3* | i | i | i | i | -0.05
CC(=O)CC1OC(=O)C(Br)=C1NCc1ccccc1 (centres undefined) | -7 | i | i | 6* | i | -3.6
N#Cc1c(NC(=O)COC(=O)C2CC3C=CC2C3)oc(-c2ccccc2)c1-c1ccccc1 (centres undefined) | -18 | i | i | 10* | i | -0.35
N#CC1=C(SCC(=O)c2ccc(Cl)cc2)NC2=C(C(=O)CCC2)C1c1ccco1 (centres undefined) | -16 | i | i | i | i | 1.3

Assay outcomes: PubChem, Johns Hopkins Ion Channel Center
